In the library only some 2.2% were active in any assay of this set; here they are far more common.
Env fusion inh: inhibitors of HIV-1 Env-driven cell-cell fusion, primary screen, HeLa-JRFL effector, CEM21 target cells, luciferase | inhibition, % at 12.3 µM | 360,000 compounds, 1.1% hits | AID 651610, 2012;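 active = mean replicate inhibition score of at least 50 and every replicate individually at or above 50; inconclusive = only one of the two criteria met; inactive = mean below 50 and not all replicates reaching 50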
FN deposit inh: inhibitors of fibronectin matrix deposition, primary screen, AH1F cells, Alexa488-fibronectin fluorescence, plate reader | AH1F fibroblasts, overnight | inhibition, % at 12.6 µM | 350,000 compounds, 0.086% hits;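 active = mean inhibition across replicates of 30% or more, regardless of how many single replicates reach that level; inconclusive = mean under 30% yet at least half of replicates reach 30%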
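Material: AH1F fibroblast monolayer depositing Alexa488-labelled fibronectin into matrix | Input: 10000 AH1F cells/well | Medium: DMEM plus 2% serum, read in PBS | Reagent: Alexa488-fibronectin, 24 nM final in well | Compound dosing: One dose per compound, pinned | Schedule: 1 h adhesion, overnight exposure | Measured by: Fluorescence at 485 nm excitation, 525 nm emission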
PvdQ inh: P. aeruginosa PvdQ acylase inhibitors, primary screen, biochemical, fluorescence, plate reader and imaging, single point; PvdQ acylase [Pseudomonas aeruginosa LESB58]; purified PvdQ acylase; inhibition, % at 10 µM; 340,000 compounds, 0.063% hits; AID 488965, 2010; in the data active = inhibition above about 30%, passing the limit was not always enough; inconclusive = no clear call, values can overlap the other calls
PDI turbidity: inhibitors of human PDI, primary screen, biochemical, turbidity, single point, plate reader. Protein disulfide-isomerase (Homo sapiens), P07237. PDI insulin aggregation turbidity, A650, 90 min. inhibition, % at 10 µM. 350,000 compounds, 0.052% hits. AID 588391, 2011;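 active = mean inhibition across replicates of 30% or more, whatever share of single replicates reach that level; inconclusive = mean inhibition below 30% while every single replicate reaches 30%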
Target sequence (P07237 whole entry, looked up): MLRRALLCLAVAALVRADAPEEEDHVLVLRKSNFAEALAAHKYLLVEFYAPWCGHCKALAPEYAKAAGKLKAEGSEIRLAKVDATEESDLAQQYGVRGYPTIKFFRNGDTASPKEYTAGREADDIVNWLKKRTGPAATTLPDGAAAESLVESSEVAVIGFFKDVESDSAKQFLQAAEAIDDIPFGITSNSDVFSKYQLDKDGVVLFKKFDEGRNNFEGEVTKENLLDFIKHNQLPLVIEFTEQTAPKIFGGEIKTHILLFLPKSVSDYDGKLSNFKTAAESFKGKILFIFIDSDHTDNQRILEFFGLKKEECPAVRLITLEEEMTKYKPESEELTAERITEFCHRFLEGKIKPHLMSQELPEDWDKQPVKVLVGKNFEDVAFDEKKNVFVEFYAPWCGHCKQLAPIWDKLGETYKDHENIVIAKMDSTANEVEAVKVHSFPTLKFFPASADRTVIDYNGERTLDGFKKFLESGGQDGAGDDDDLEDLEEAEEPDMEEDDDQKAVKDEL
ERp5 block: inhibitors of ERp5-driven insulin aggregation, primary screen, biochemical, turbidity, absorbance 650 nm, single point | Protein disulfide-isomerase A6 (Homo sapiens), Q15084 | 90 min | inhibition, % at 9.99 µM | 350,000 compounds, 0.05% hits | AID 651711, 2012;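 active = mean replicate inhibition above about 25%, with every replicate also reaching it, limit read from the data, passing the limit was not always enough; inconclusive = only one of those two criteria met; inactive = neither criterion met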
rRNA inh HTS: reduced GFP signal of wild-type E. coli, primary screen, bacterial rRNA inhibitor project, GFP/RFP fluorescence, OD600, single point | AID 720706, 2013 | E. coli WT GFP vs humanized-ribosome RFP mutants, 24 h; stronger effect = lower value; DMSO median 0, no signal -100 | 350,000 compounds, 1.6% hits | GFP signal change (wild-type ribosome), % (concentration not given with the values);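 active = significant combined selectivity score with lowered wild-type GFP, culture density cut under 30%, mutant RFP and density less affected; inactive = any of these conditions unmet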
Hits are given with their value; - = inactive; ? = inconclusive; . = not tested or not shown; [ ] = another dose, or the depositor's remark.

SMILES | Env fusion inh | FN deposit inh | PvdQ inh | PDI turbidity | ERp5 block | rRNA inh HTS
CNC[C@H]1OCCCC[C@@H](C)Oc2ccc(NC(=O)CCC(F)(F)F)cc2C(=O)N([C@@H](C)CO)C[C@@H]1C | - | . | . | . | . | -
C[C@H](CO)N1C[C@H](C)[C@@H](CN(C)C(=O)Nc2ccc3c(c2)OCO3)Oc2ccc(NS(=O)(=O)c3cccs3)cc2CC1=O | - | . | . | . | - | -
Cc1nc2sc(C(c3ccco3)N3CCC(Cc4ccccc4)CC3)c(O)n2n1 (stereo unspecified) | 82 | - | - | . | - | -
C[C@@H]1CCCCO[C@H](CN(C)Cc2ccc3c(c2)OCO3)[C@@H](C)CN([C@@H](C)CO)C(=O)c2cc(NC(=O)Nc3ccc(C(F)(F)F)cc3)ccc2O1 | ? | . | . | . | - | .
Cc1ccc2oc(=O)n(CCOc3ccccc3C)c2c1 | - | - | - | - | - | -
COc1ccc(-c2ccc([C@H]3[C@@H](CO)N4CCCCN(C(=O)c5ccc6c(c5)OCO6)C[C@H]34)cc2)cc1 | . | - | . | . | - | -
COc1ccc(F)cc1CSc1nnnn1-c1ccc(O)cc1 | - | - | - | - | - | -
CO[C@H]1CN(C)C(=O)c2cc(NS(=O)(=O)CC(F)(F)F)ccc2OC[C@@H](C)N(CCC(F)(F)F)C[C@H]1C | - | - | . | . | - | -
CCOC(=O)[C@H]1[C@H]2COc3ccccc3[C@@H]2N2C(=O)c3cc(C)ccc3NC(=O)[C@@]12C | - | - | - | - | - | -
COc1ccc([Si](C)(C)[C@@H]2[C@@H](CCO)O[C@]3(C(=O)N(Cc4cccc(N5CCOC5=O)c4)c4ccccc43)[C@H]2C)cc1 | ? | . | . | . | - | .
C[C@@H]1CN([C@@H](C)CO)C(=O)c2c(c3ccccc3n2C)-c2ccccc2CO[C@H]1CN(C)S(=O)(=O)c1ccc(C#N)cc1 | 69 | - | . | - | - | -
CCOC(=O)[C@H]1[C@H]2COc3ccccc3[C@@H]2N2C(=O)c3c(C)cc(C)cc3NC(=O)[C@@]12C | 89 | - | - | - | - | -
CO[C@@H]1CN(C)C(=O)c2ccc(NC(=O)Nc3cccc(F)c3)cc2OC[C@@H](C)N(C(=O)Nc2cccc(F)c2)C[C@H]1C | 74.0[16.7 µM] | - | . | . | - | -
Cc1ccc(-c2cc(C(=O)N/N=C/c3ccccc3O)n[nH]2)o1 | - | - | - | - | - | -
CCc1nc2ccccc2n1Cc1ccccc1OC | . | . | - | - | . | .
O=C(CN1C(=O)c2ccccc2S1(=O)=O)c1ccccc1Cl | 83 | . | - | - | - | -
O=C(Nc1ccccc1)c1ccc(-c2ccc([N+](=O)[O-])cc2)o1 | - | - | - | - | - | -
CCCC(=O)N1CC2(CN(C(=O)C3CCC3)C2)c2c(n(C)c3cc(OC)ccc23)[C@H]1CO | . | . | . | . | - | -
Cc1ccc(NS(=O)(=O)c2cc(C(=O)NCCSc3ccc(C)cc3)ccc2C)cc1 | 97.0 | - | - | - | . | .
COCCNC(=O)C[C@@H]1CC[C@H](NC(=O)NC2CCCC2)[C@H](CO)O1 | - | - | . | . | - | -
CN1/C(=C\C(=O)COC(=O)c2ccc([N+](=O)[O-])o2)C(C)(C)c2ccccc21 | - | - | - | - | - | -
CCC(=O)N(C)C[C@H]1Oc2cc(-c3ccncc3)ccc2S(=O)(=O)N([C@H](C)CO)C[C@@H]1C | - | - | . | . | - | -
CCOC(=O)C1=C(CSc2nc3ccccc3s2)NC(=O)NC1c1ccc(OC)cc1 (stereo unspecified) | 73.1 | - | - | - | . | .
Cn1cnc(S(=O)(=O)N2CCCC(c3cc(C(=O)Nc4ccc(F)c(Cl)c4)no3)C2)c1 (stereo unspecified) | - | - | . | - | - | -25
COc1ccc(S(=O)(=O)Nc2ccc3c(c2)CC(=O)N([C@H](C)CO)C[C@@H](C)[C@@H](CN(C)S(=O)(=O)c2ccc(C)cc2)O3)cc1 | - | . | . | . | - | -
SMILES | Env fusion inh | FN deposit inh | PvdQ inh | PDI turbidity | ERp5 block | rRNA inh HTS
Cc1ccc(CNC(=O)c2ccc(N(C)S(=O)(=O)c3ccccc3)cc2)cc1 | - | - | - | - | - | -33.0
O=C(c1ccco1)N1CCCC(c2nc(-c3ccc(S(=O)(=O)NCc4ccccc4)cc3)no2)C1 (stereo unspecified) | 65 | . | - | - | . | .
O=C(C[C@H]1C=C[C@H](NC(=O)C2CCC2)[C@@H](CO)O1)NCc1ccncc1 | - | - | . | . | - | -
COC(=O)C1C(OC)=CC(=O)C2CCCCC21 (stereo unspecified) | 57.3 | - | - | - | - | -
O=C(Nc1ccccc1Cl)C1CCCN(c2ncnc3c2nc2n3CCCCC2)C1 (stereo unspecified) | - | - | - | - | - | -30
Cc1[nH]n(-c2cccc(Cl)c2)c(=O)c1C=NCC(C)C | - | - | - | - | - | -21
COC(=O)C[C@H]1CC[C@H]2[C@@H](COc3ccc(NC(=O)Nc4ccc(C#N)cc4)cc3C(=O)N2C)O1 | - | - | . | . | - | -
C=CCN([C@@H](CC(C)C)C(=O)OC)S(=O)(=O)N(CC=C)[C@@H](CC(C)C)C(=O)OC | 80.7 | - | - | - | - | -
CC(C)[C@@H](C)NC(=O)N(C)C[C@H]1OCc2ccccc2-c2ccccc2C(=O)N([C@H](C)CO)C[C@H]1C | . | - | . | . | . | -
O=[N+]([O-])c1cccnc1N1CCN(c2ccc(F)cc2)CC1 | - | - | - | - | - | -32.5
Cc1noc(C)c1S(=O)(=O)N(C)C[C@H]1Oc2ccc(NS(=O)(=O)c3cn(C)cn3)cc2CC(=O)N([C@@H](C)CO)C[C@H]1C | - | - | . | . | - | -
Cc1cc(C)cc(OCc2ccc(C(=O)NN)o2)c1 | - | - | - | - | - | -22.9
CC(C)c1ccc(NC(=S)Nc2ccc3cn[nH]c3c2)cc1 | - | - | - | - | - | -46
CC(C)C#Cc1cnc2c(c1)C(=O)N([C@@H](C)CO)C[C@H](C)[C@H](CN(C)C(=O)Nc1ccccc1F)O2 | - | . | . | . | - | -
Cn1c(CS(=O)Cc2c(Cl)cccc2Cl)nnc1SCc1ccc(Cl)cc1 (stereo unspecified) | 62 | - | - | - | . | .
COc1ccccc1C/C(N)=N/OC(=O)c1cccs1 | - | - | - | - | - | -24.6
COc1ccc(-c2c(C)nn3c(C(F)(F)F)cc(C)nc23)cc1 | 87.1 | - | . | - | - | .
